# Compounds with a hit are over-represented: about 1.1% of the library has one in this group of screens.
# TNAP inh no acc = human TNAP enzyme inhibitors, primary screen, biochemical, luminescent, no phosphate acceptor, uHTS; Alkaline phosphatase, tissue-nonspecific isozyme (Homo sapiens), P05186; purified TNAP, CDP-star luminescence, 30 min; inhibition, % at 20 µM; hit rate 0.26% among 200,000; AID 1012, 2008;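 active = tissue-nonspecific alkaline phosphatase inhibition above about 50% at 20 µM in the single-dose screen, limit read from the data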
# Target sequence (P05186 whole entry, looked up): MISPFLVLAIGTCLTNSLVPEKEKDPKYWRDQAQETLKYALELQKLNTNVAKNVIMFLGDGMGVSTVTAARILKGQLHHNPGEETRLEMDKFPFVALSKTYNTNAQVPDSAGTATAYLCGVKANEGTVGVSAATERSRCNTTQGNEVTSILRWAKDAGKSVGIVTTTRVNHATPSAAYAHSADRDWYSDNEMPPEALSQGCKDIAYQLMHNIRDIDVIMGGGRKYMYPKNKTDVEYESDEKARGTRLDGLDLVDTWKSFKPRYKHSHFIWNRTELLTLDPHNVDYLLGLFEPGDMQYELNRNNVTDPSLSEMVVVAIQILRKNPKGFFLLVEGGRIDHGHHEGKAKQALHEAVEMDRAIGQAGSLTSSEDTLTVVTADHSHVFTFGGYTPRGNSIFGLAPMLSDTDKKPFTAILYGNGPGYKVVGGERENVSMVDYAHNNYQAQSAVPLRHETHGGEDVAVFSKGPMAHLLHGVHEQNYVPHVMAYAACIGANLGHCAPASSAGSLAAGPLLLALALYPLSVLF
# S1P4 antagonist = S1P4 receptor antagonists, primary screen, cell-based; S1P4-expressing cells, antagonist mode, reporter read-out; inhibition, % at 4.98 µM; hit rate 0.26% among 220,000; in the data active = inhibition above about 29%
# S1P3 antagonist = S1P3 receptor antagonists, primary screen, cell-based | Sphingosine 1-phosphate receptor 3 (Homo sapiens), Q99500 | CHO S1P3 NFAT-BLA reporter, FRET fluorescence, antagonist mode | inhibition, % at 4.98 µM | hit rate 0.27% among 170,000;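 active = inhibition above the plate cutoff, the mean inhibition of test wells on that plate plus 3 SD, cut at about 28% in these data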;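 note: cells challenged with S1P at its EC80 of 0.8 µM; blue over green emission ratio from cleaved BLA substrate after 4 h stimulation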
# TNAP act hi DEA = TNAP activators at high phosphate acceptor level, primary screen, biochemical, luminescence, uHTS | Alkaline phosphatase, tissue-nonspecific isozyme (Homo sapiens), P05186 | purified TNAP, CDP-star luminescence, 1 M DEA, 30 min; stronger effect = higher value; 0 = EDTA background, 1 = DMSO-only activity | activation factor at 20 µM | 200,000 tested, under 10 active;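 active = activation factor at least 2 at 20 µM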
#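 Assay system: human TNAP; Input: enzyme diluted 1/800 final; Reagent: CDP-star luminogenic substrate at 100 µM final; Timing: 30 min, room temperature; Signal: luminescence; Evaluation: TNAP activation factor scaled between EDTA and DMSO control wells.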
# TNAP inh hiacc = human TNAP enzyme inhibitors, primary screen, biochemical, luminescent, high phosphate acceptor level, uHTS; purified TNAP, CDP-star luminescence, 1 M DEA; inhibition, % at 20 µM; hit rate 0.03% among 200,000;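 active = over 50% inhibition of tissue-nonspecific alkaline phosphatase at 20 µM in the single-dose screen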
# S1P4 ag = S1P4 receptor agonists, primary screen, cell-based | AID 1509, 2009 | S1P4-expressing cell line, agonist reporter assay | activation, % at 4.98 µM | hit rate 0.35% among 220,000 | Sphingosine 1-phosphate receptor 4 (Homo sapiens), O95977; in the data active = activation above about 11%
# Hits are given with their value; . = inactive; / = no result given.
SMILES,TNAP inh no acc,S1P4 antagonist,S1P3 antagonist,TNAP act hi DEA,TNAP inh hiacc,S1P4 ag
COc1ccc2nc3sc(C(=O)NCc4cccs4)c(N)c3cc2c1,.,.,54.0,.,.,.
COC(=O)c1cc(-c2ccc(C)cc2)n[nH]1,90,.,.,.,.,.
NS(=O)(=O)c1cccnc1Nc1c(Cl)cccc1Cl,58,.,/,.,52,.
CCCn1c(N)c(N(CCOC)C(=O)/C=C/c2cccc(Cl)c2)c(=O)[nH]c1=O,.,.,.,.,.,.
Cn1c(SCC(=O)Nc2nc(C(C)(C)C)cs2)nnc1C1CC1,.,.,.,.,.,.
Cc1ccccc1OCC(=O)N=Nc1c(O)n(C)c2ccccc12,/,.,.,/,/,.
CSc1ccccc1NC(=O)C1CC(c2ccccc2O)=NO1 (configuration not stated),.,.,82,.,.,.
COc1cccc(CCc2nnc(CCC(=O)N3CCN(Cc4ccccn4)CC3)o2)c1,.,.,.,.,.,.
NC(=S)Nc1nc2ccccc2[nH]c1=O,71,.,/,.,.,.
CN(C)c1ccc(CNC(=O)C2CCC(CNc3c(N4CCCCC4)c(=O)c3=O)CC2)cc1 (configuration not stated),/,.,.,/,/,.
O=C(Nc1c2c(nn1-c1ccc(F)cc1)CS(=O)C2)c1ccc(S(=O)(=O)N2CCOCC2)cc1 (configuration not stated),.,.,.,.,.,.
CC(C)N=c1scc(-c2cccs2)n1/N=C/c1ccc(O)c(O)c1O,.,.,.,.,.,17
Cc1ccc2c(c1)sc(C)[n+]2CCCS(=O)(=O)[O-],.,.,.,.,.,.
COc1cc(/C=C2\SC(c3ccc(C)cc3)=NC2=O)cc(OC)c1OC,.,.,/,.,.,.
O=C(CNC(=O)c1ccccc1F)Nc1ccccc1C(F)(F)F,.,.,.,.,.,.
CC1(/[N+]([O-])=C\c2ccccc2F)CCCCC1=O (configuration not stated),/,.,.,/,/,.
O=C(CCc1nnc(CCCCc2ccccc2)o1)NCCC1CCCCO1 (configuration not stated),.,.,.,.,.,.
CC(C)CCNC(=O)C(C)N(C(=O)c1snc(C(N)=O)c1N)c1cnc2ccccc2c1 (configuration not stated),62,.,.,.,.,.
Cc1c(NC(=O)CSCc2ccc(Br)cc2)c(=O)n(-c2ccccc2)n1C,.,.,.,.,.,.
CC(Cc1ccccc1)C(=O)N1CCN(C)CC1 (configuration not stated),.,.,.,.,.,.
N#Cc1c(/N=C/c2cccs2)sc2c1CCCCC2,.,.,57,.,.,.
COc1ccc(Cn2nnnc2C(C(C)C)N(Cc2ccco2)Cc2cccs2)cc1 (configuration not stated),.,.,54,.,.,.
c1ccc(-c2n[nH]c(-c3ccccn3)n2)cc1,67,.,/,.,.,.
CC(C(=O)NCC1CCCO1)N(C(=O)c1snc(C(N)=O)c1N)c1ccccc1 (configuration not stated),.,.,.,.,.,.
Cc1cc(C)c2c(N=NN(C)C)[nH]nc2n1,52,.,/,.,.,.
SMILES,TNAP inh no acc,S1P4 antagonist,S1P3 antagonist,TNAP act hi DEA,TNAP inh hiacc,S1P4 ag
CCN1CCN(c2ncnc3c2cnn3-c2ccccc2)CC1,.,.,90,.,.,.
CCCn1c(N)c(NCCN2CCOCC2)c(=O)[nH]c1=O,.,.,.,.,.,.
O=C(O)c1cc(-c2ccco2)[nH]n1,51,.,.,.,.,.
NC(=S)N=Nc1c(O)[nH]c2ccccc12,65,.,.,.,.,.
Cc1cc(NC(=O)CSc2nnc(-c3ccc(Br)o3)n2Cc2ccccc2)no1,.,.,/,.,.,.
O/C(=C\Sc1nnc(Cc2ccccc2)o1)c1ccc(Br)cc1,.,.,81,.,.,.
COc1ccc(/C=C(\C#N)C(=O)N2CCOCC2)cc1Br,.,.,/,.,.,.
CCn1c(N)nc2c1c(=O)n(C)c(=O)n2C,.,.,.,.,.,.
O=C(CSc1nc(-c2ccccc2)nn1C(=O)c1ccccc1)Nc1cccc([N+](=O)[O-])c1,54,.,/,.,.,.
O=C(NCCc1c[nH]c2ccccc12)/C(=C\c1cccnc1)NC(=O)c1ccccc1Br,/,.,.,/,/,.
O=c1oc2c(CN3CCCCC3)c(O)ccc2cc1-c1nc2ccccc2[nH]1,.,/,.,.,.,/
COc1ccc(C2CC(c3cccs3)=NN2C(=O)COC(=O)c2cncc(Br)c2)cc1OC (configuration not stated),.,.,.,.,.,.
CCCc1n[nH]c2c1C(=O)C(C(=O)OC)C(C)(C)C2 (configuration not stated),61,.,.,.,.,.
O=C(CSc1n[nH]c(-c2ccccc2F)n1)NCC(=O)Nc1ccc(F)c(F)c1F,89.4,.,.,.,.,.
O=C(NNC(=O)C1CCN(c2ncccn2)CC1)c1ccc(Cl)cc1,.,.,.,.,.,.
Cc1c(NC(=O)CSc2n[nH]c(-c3ccccc3)n2)c(=O)n(-c2ccccc2)n1C,53,.,/,.,.,.
CCCCc1n[nH]c2c1C(=O)CC(C)(C)C2,87,.,.,.,.,.
O=P(O)(O)c1ccccc1OCCOCCOc1ccccc1P(=O)(O)O,72.2,.,.,.,.,.
FC(F)(F)c1cc(-c2cccs2)n[nH]1,71.0,.,/,.,.,.
CCNC(=S)N/N=C/c1cc(C)ccc1C,.,.,.,.,.,.
N#C/C(=C\c1ccc(O)c(O)c1)C(=O)N1CCCC1,72.6,.,.,.,.,.
Cc1[nH]n(-c2cccc3ccccc23)c(=O)c1/C=N/NC(=O)c1cccc([N+](=O)[O-])c1,51,.,.,.,.,.
Oc1cc2c(cc1O)[C@@H](c1ccccc1)CNCC2,66,.,.,.,.,.
O=C(O)c1cccc(-c2ccc(/C=N/Nc3ccc([N+](=O)[O-])cc3)o2)c1,/,.,.,/,/,.
CN(C(=O)CSc1nnc(C(F)(F)F)n1N)C1CCS(=O)(=O)C1 (configuration not stated),/,.,.,/,/,.
CCOC(=O)C1CCCN(C(=O)c2cnn3c(C(F)F)cc(-c4ccc(C)cc4)nc23)C1 (configuration not stated),.,.,76.5,.,.,.
COC(=O)Cc1cc(OC)c(OC)cc1S(=O)(=O)N(C)C,.,.,.,.,.,.
O=[N+]([O-])c1ccccc1NC(=S)N/N=C/c1ccc(O)c(O)c1,85,.,.,.,.,.

# Source: PubChem BioAssay (several laboratories)
